Results: ChEMBL document CHEMBL5724801, “EUbOPEN Chemogenomics Library - Multiplex” (2024)
Where “and” joins values, the source holds several entries; their conditions need not be identical. Equal values may be shown once.

System: HEK-293T
Assay: Multiplex assay against HEK293T
Format: toxicity, cell-based
Details: human
How it was run: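 Values for tubulin, mitochondrial-mass and membrane-permeability phenotypes are per cents of cells with healthy nuclei. These cells were identified by CellPathfinder machine-learning gating of live cells that had been stained at seeding with Hoechst33342, BioTracker Green Microtubule Cytoskeleton Dye, MitoTracker Red and Annexin V Alexa Fluor 680 and imaged on a CQ1 microscope at 37°C and 5% CO2 after compound addition. The gating first set Hoechst high-intensity objects apart from normal cells, then split normal cells into healthy, pyknosed or fragmented nuclei, and pyknosed cells into mitotic or apoptotic.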

[1] = 12 h, 1 µM, compound concentration 1 uM
[2] = 12 h, 10 µM, compound concentration 10 uM
[3] = 24 h, 1 µM, compound concentration 1 uM
[4] = 24 h, 10 µM, compound concentration 10 uM
[5] = 48 h, 1 µM, compound concentration 1 uM
[6] = 48 h, 10 µM, compound concentration 10 uM

CC(C)c1ccc(/C=N/NC(=O)c2ccc(O)cc2)cc1
Population Apoptotic (%) [1]: 6.34% and 9.68% | Population Fragmented Nuclei (%) [1]: 1.61% and 0.64% | Population Healthy Nuclei (%) [1]: 60.22% and 20.38% | Population Hoechst High Intensity Objects (%) [1]: 0.53% and 0% | Population Membrane Permeable-Phenotype (%) [1]: 0.45% and 0% | Population Mitochondria Different-Phenotype (%) [1]: 40.62% and 43.75% | Population Mitotic Cells (%) [1]: 93.66% and 90.32% | Population Normal (%) [1]: 99.47% and 100% | Population Pyknosed Nuclei (%) [1]: 38.17% and 78.98% | Total Cell Count [1]: 374 and 157 | Population Apoptotic (%) [2]: 12.69% and 7.75% | Population Fragmented Nuclei (%) [2]: 8.73% and 1.3% | Population Hoechst High Intensity Objects (%) [2]: 0.28% and 0% | Population Membrane Permeable-Phenotype (%) [2]: 0% | Population Mitochondria Different-Phenotype (%) [2]: 41.58% and 26.09% | Population Mitotic Cells (%) [2]: 87.31% and 92.25% | Population Normal (%) [2]: 99.72% and 100% | Population Pyknosed Nuclei (%) [2]: 37.75% and 83.77% | Total Cell Count [2]: 356 and 154 | Population Apoptotic (%) [3]: 16.67% and 14.29% | Population Fragmented Nuclei (%) [3]: 1.59% and 2.38% | Population Healthy Nuclei (%) [3]: 75.09% and 35.12% | Population Hoechst High Intensity Objects (%) [3]: 0% | Population Membrane Permeable-Phenotype (%) [3]: 0.71% and 3.39% | Population Mitochondria Different-Phenotype (%) [3]: 15.53% and 13.56% | Population Mitotic Cells (%) [3]: 83.33% and 85.71% | Population Normal (%) [3]: 100% | Population Pyknosed Nuclei (%) [3]: 23.32% and 62.5% | Population Tubulin-Different-Phenotype (%) [3]: 14.59% and 5.08% | Population Apoptotic (%) [4]: 14.4% and 12.98% | Population Fragmented Nuclei (%) [4]: 6.23% and 2.06% | Population Healthy Nuclei (%) [4]: 70.88% and 30.41% | Population Hoechst High Intensity Objects (%) [4]: 0% | Population Membrane Permeable-Phenotype (%) [4]: 0.78% and 0% | Population Mitochondria Different-Phenotype (%) [4]: 15.5% and 15.25% | Population Mitotic Cells (%) [4]: 85.6% and 87.02% | Population Normal (%) [4]: 100% | Population Pyknosed Nuclei (%) [4]: 22.89% and 67.53% | Population Tubulin-Different-Phenotype (%) [4]: 5.43% and 1.69% | Total Cell Count [4]: 546 and 194 | Population Apoptotic (%) [5]: 8.44% and 19.78% | Population Fragmented Nuclei (%) [5]: 2.76% and 1.47% | Population Healthy Nuclei (%) [5]: 85.78% and 53.92% | Population Hoechst High Intensity Objects (%) [5]: 0.15% and 0% | Population Membrane Permeable-Phenotype (%) [5]: 4.34% and 1.82% | Population Mitochondria Different-Phenotype (%) [5]: 13.72% and 24.55% | Population Mitotic Cells (%) [5]: 91.56% and 80.22% | Population Normal (%) [5]: 99.85% and 100% | Population Apoptotic (%) [6]: 10.39% and 16.36% | Population Fragmented Nuclei (%) [6]: 4.43% and 3.38% | Population Healthy Nuclei (%) [6]: 84.38% and 70.05% | Population Hoechst High Intensity Objects (%) [6]: 0.22% and 0% | Population Membrane Permeable-Phenotype (%) [6]: 1.81% and 0.69% | Population Mitochondria Different-Phenotype (%) [6]: 7.58% and 15.17% | Population Mitotic Cells (%) [6]: 89.61% and 83.64% | Population Normal (%) [6]: 99.78% and 100% | Population Pyknosed Nuclei (%) [6]: 11.19% and 26.57% | Population Tubulin-Different-Phenotype (%) [6]: 1.03% and 9.66%

O=C1NCc2ccc3c(-c4cccc(Cl)c4)c[nH]c3c21
Population Apoptotic (%) [1]: 9.74% and 10.57% | Population Fragmented Nuclei (%) [1]: 0.72% and 0.69% | Population Hoechst High Intensity Objects (%) [1]: 0.36% and 0% | Population Membrane Permeable-Phenotype (%) [1]: 0% | Population Mitochondria Different-Phenotype (%) [1]: 41.8% and 23.81% | Population Mitotic Cells (%) [1]: 90.26% and 89.43% | Population Normal (%) [1]: 99.64% and 100% | Population Pyknosed Nuclei (%) [1]: 55.4% and 84.83% | Total Cell Count [1]: 279 and 145 | Population Apoptotic (%) [2]: 21.19% and 16.81% | Population Fragmented Nuclei (%) [2]: 1.88% and 2.24% | Population Healthy Nuclei (%) [2]: 27.23% and 13.43% | Population Hoechst High Intensity Objects (%) [2]: 0.47% and 4.29% | Population Membrane Permeable-Phenotype (%) [2]: 0% | Population Mitotic Cells (%) [2]: 78.81% and 83.19% | Population Normal (%) [2]: 99.53% and 95.71% | Population Pyknosed Nuclei (%) [2]: 70.89% and 84.33% | Population Tubulin-Different-Phenotype (%) [2]: 5.17% and 11.11% | Total Cell Count [2]: 214 and 140 | Population Apoptotic (%) [3]: 26.79% and 11.65% | Population Fragmented Nuclei (%) [3]: 3.63% and 0.67% | Population Healthy Nuclei (%) [3]: 59.41% and 30.2% | Population Hoechst High Intensity Objects (%) [3]: 0% | Population Membrane Permeable-Phenotype (%) [3]: 0% | Population Mitotic Cells (%) [3]: 73.21% and 88.35% | Population Normal (%) [3]: 100% | Population Pyknosed Nuclei (%) [3]: 36.96% and 69.13% | Population Tubulin-Different-Phenotype (%) [3]: 7.78% and 8.89% | Total Cell Count [3]: 303 and 149 | Population Apoptotic (%) [4]: 31.52% and 52.43% | Population Fragmented Nuclei (%) [4]: 1.99% and 3.12% | Population Healthy Nuclei (%) [4]: 24.7% and 16.41% | Population Hoechst High Intensity Objects (%) [4]: 0% and 3.76% | Population Membrane Permeable-Phenotype (%) [4]: 0% and 4.76% | Population Mitochondria Different-Phenotype (%) [4]: 56.45% and 23.81% | Population Mitotic Cells (%) [4]: 68.48% and 47.57% | Population Normal (%) [4]: 100% and 96.24% | Population Pyknosed Nuclei (%) [4]: 73.31% and 80.47% | Population Tubulin-Different-Phenotype (%) [4]: 1.61% and 0% | Total Cell Count [4]: 251 and 133 | Population Apoptotic (%) [5]: 20.62% and 21.52% | Population Fragmented Nuclei (%) [5]: 3.28% and 0.63% | Population Healthy Nuclei (%) [5]: 72.22% and 49.69% | Population Hoechst High Intensity Objects (%) [5]: 0.5% and 0% | Population Membrane Permeable-Phenotype (%) [5]: 0.35% and 0% | Population Mitotic Cells (%) [5]: 79.38% and 78.48% | Population Normal (%) [5]: 99.5% and 100% | Population Pyknosed Nuclei (%) [5]: 24.49% and 49.69% | Total Cell Count [5]: 398 and 159 | Population Apoptotic (%) [6]: 54.1% and 46.85% | Population Fragmented Nuclei (%) [6]: 4.95% and 2.36% | Population Hoechst High Intensity Objects (%) [6]: 0.45% and 0.78% | Population Membrane Permeable-Phenotype (%) [6]: 0% | Population Mitochondria Different-Phenotype (%) [6]: 83.15% and 38.46% | Population Mitotic Cells (%) [6]: 45.9% and 53.15% | Population Normal (%) [6]: 99.55% and 99.22% | Population Pyknosed Nuclei (%) [6]: 54.95% and 87.4% | Total Cell Count [6]: 223 and 128

COc1ccc2nc3ccc(OC)cc3c(SCCCN)c2c1.Cl
Population Apoptotic (%) [1]: 9.64% and 17.91% | Population Fragmented Nuclei (%) [1]: 1.39% and 4.49% | Population Hoechst High Intensity Objects (%) [1]: 0.55% and 0% | Population Membrane Permeable-Phenotype (%) [1]: 1.06% and 0% | Population Mitotic Cells (%) [1]: 90.36% and 82.09% | Population Normal (%) [1]: 99.45% and 100% | Population Pyknosed Nuclei (%) [1]: 46.24% and 85.9% | Population Tubulin-Different-Phenotype (%) [1]: 5.85% and 13.33% | Total Cell Count [1]: 361 and 156 | Population Apoptotic (%) [2]: 19.66% and 51.55% | Population Fragmented Nuclei (%) [2]: 81.39% and 89.94% | Population Healthy Nuclei (%) [2]: 8.58% and 2.44% | Population Hoechst High Intensity Objects (%) [2]: 3.16% and 0.62% | Population Membrane Permeable-Phenotype (%) [2]: 0% and 3.23% | Population Mitochondria Different-Phenotype (%) [2]: 15% and 9.68% | Population Mitotic Cells (%) [2]: 80.34% and 48.45% | Population Normal (%) [2]: 96.84% and 99.38% | Population Pyknosed Nuclei (%) [2]: 10.03% and 7.63% | Population Tubulin-Different-Phenotype (%) [2]: 31% and 48.39% | Total Cell Count [2]: 1204 and 1280 | Population Apoptotic (%) [3]: 11.89% and 22.43% | Population Fragmented Nuclei (%) [3]: 1.64% and 2.45% | Population Healthy Nuclei (%) [3]: 72.36% and 31.9% | Population Hoechst High Intensity Objects (%) [3]: 0% and 0.61% | Population Membrane Permeable-Phenotype (%) [3]: 1.51% and 3.85% | Population Mitochondria Different-Phenotype (%) [3]: 22.86% and 15.38% | Population Mitotic Cells (%) [3]: 88.11% and 77.57% | Population Normal (%) [3]: 100% and 99.39% | Population Pyknosed Nuclei (%) [3]: 26% and 65.64% | Population Tubulin-Different-Phenotype (%) [3]: 16.33% and 11.54% | Population Apoptotic (%) [4]: 66.98% and 59.74% | Population Fragmented Nuclei (%) [4]: 80.88% and 91.28% | Population Healthy Nuclei (%) [4]: 10.6% and 3.22% | Population Hoechst High Intensity Objects (%) [4]: 1.74% and 0.85% | Population Membrane Permeable-Phenotype (%) [4]: 2.27% and 2.22% | Population Mitochondria Different-Phenotype (%) [4]: 31.06% and 15.56% | Population Mitotic Cells (%) [4]: 33.02% and 40.26% | Population Normal (%) [4]: 98.26% and 99.15% | Population Pyknosed Nuclei (%) [4]: 8.51% and 5.5% | Population Tubulin-Different-Phenotype (%) [4]: 37.88% and 35.56% | Total Cell Count [4]: 1267 and 1411 | Population Fragmented Nuclei (%) [5]: 3.15% and 5.62% | Population Healthy Nuclei (%) [5]: 85.43% and 51.69% | Population Hoechst High Intensity Objects (%) [5]: 0.08% and 0.56% | Population Membrane Permeable-Phenotype (%) [5]: 4.52% and 2.17% | Population Mitochondria Different-Phenotype (%) [5]: 15.94% and 31.52% | Population Mitotic Cells (%) [5]: 95.17% and 75% | Population Normal (%) [5]: 99.92% and 99.44% | Population Apoptotic (%) [6]: 52.58% and 29.51% | Population Fragmented Nuclei (%) [6]: 73.59% and 92.69% | Population Hoechst High Intensity Objects (%) [6]: 4.79% and 2.09% | Population Membrane Permeable-Phenotype (%) [6]: 4.62% and 6.67% | Population Mitochondria Different-Phenotype (%) [6]: 54.23% and 53.33% | Population Mitotic Cells (%) [6]: 47.42% and 70.49% | Population Normal (%) [6]: 95.21% and 97.91% | Population Pyknosed Nuclei (%) [6]: 7.17% and 4.2% | Total Cell Count [6]: 1420 and 1482
